From ChEMBL document CHEMBL3112391, “Ethoxysanguinarine Induces Inhibitory Effects and Downregulates CIP2A in Lung Cancer Cells” (ACS Med Chem Lett, 2014)
Calls of active or inactive are those of the source.

Tests used:
NCI-H1975 [1] = assay: Downregulation of CIP2A protein expression in human NCI-H1975 cells after 24 hrs by Western blot analysis; type: functional, cell-based
Summary of the method: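 H1975 cells were incubated with ESG at a series of concentrations, including 1 and 2 μM, for 24 h. Cell lysates were Western blotted with anti-CIP2A antibody.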

A549 [2] = assay: Cytotoxicity against human A549 cells assessed as growth inhibition after 48 hrs by MTT assay; type: functional, cell-based; conditions: A549, 48 h
Summary of the method: (§1)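 Lung cancer cell lines (adenocarcinoma, squamous and large cell lines) exposed to 0.5−10 μM for 48 h; viability read by MTT; IC50 taken from the dose–response.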

A549 [3] = assay: Downregulation of CIP2A mRNA expression in human A549 cells after 24 hrs by RT-PCR analysis; type: functional, cell-based
Summary of the method: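 Cells exposed to ESG for 24 h. CIP2A transcript level was measured by real-time quantitative RT-PCR.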

A549 [4] = assay: Downregulation of CIP2A protein expression in human A549 cells after 24 hrs by Western blot analysis; type: functional, cell-based
Summary of the method: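 A549 cells were incubated with ESG at a series of concentrations, including 3.5 and 10 μM, for 24 h. Cell lysates were immunoblotted for CIP2A.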

NCI-H1975 [5] = assay: Cytotoxicity against human NCI-H1975 cells assessed as growth inhibition after 48 hrs by MTT assay; type: functional, cell-based; conditions: NCI-H1975, 48 h; summary of the method: as §1
[6] = Cytotoxicity against human SPC-A1 cells assessed as growth inhibition after 48 hrs by MTT assay; type: functional, cell-based; conditions: SPCA1, 48 h; summary of the method: as §1
A549 [7] = assay: Induction of apoptosis in human A549 cells assessed as decrease in pro-caspase-8 protein expression at 1 to 10 uM after 24 hrs by Western blot analysis; type: functional, cell-based
Summary of the method: (§2)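 H1975 or A549 cells treated 24 h at various concentrations; lysates immunoblotted for apoptosis markers (PARP, caspases).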

NCI-H1975 [8] = assay: Downregulation of CIP2A protein expression in human NCI-H1975 cells at 1 to 2 uM after 24 hrs by Western blot analysis; type: functional, cell-based
Summary of the method: (§3)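 H1975 or A549 cells incubated 24 h across a concentration series; whole-cell lysates immunoblotted for CIP2A, c-Myc, pAKT and total AKT.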

A549 [9] = assay: Induction of apoptosis in human A549 cells assessed as PARP cleavage at 1 to 10 uM after 24 hrs by Western blot analysis; type: functional, cell-based; summary of the method: as §2
[10] = Cytotoxicity against human L78 cells assessed as growth inhibition after 48 hrs by MTT assay; type: functional, cell-based; conditions: L78, 48 h; summary of the method: as §1
NCI-H1975 [11] = assay: Induction of apoptosis in human NCI-H1975 cells assessed as PARP cleavage at 1 to 2.5 uM after 24 hrs by Western blot analysis; type: functional, cell-based; summary of the method: as §2
NCI-H1975 [12] = assay: Induction of apoptosis in human NCI-H1975 cells at 0.5 to 2.5 uM after 24 hrs by annexin V/propidium iodide staining-based flow cytometric analysis; type: functional, cell-based
Summary of the method: (§4)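 H1975 or A549 cells treated 24 h at various concentrations; apoptosis scored by annexin V/propidium iodide staining and flow cytometry.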

[13] = target: Protein CIP2A (Homo sapiens) (UniProt Q8TCG1); assay: Inhibition of CIP2A in human NCI-H1975 cells assessed as potentiation of cisplatin-induced PARP cleavage at 1 uM after 24 hrs by Western blot analysis; type: cell-based
Summary of the method: (§5)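 Cells cultured 24 h with test agent and/or cisplatin; lysates immunoblotted for PARP cleavage.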

A549 [14] = assay: Cytotoxicity against human A549 cells assessed as growth inhibition at 5 uM after 24 hrs by MTT assay in presence of pan-caspase inhibitor z-VAD.fmk; type: functional, cell-based
Summary of the method: (§6)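 Cells pretreated 1 h with z-VAD-fmk (20 μM), then exposed for 24 h (H1975 at 1.5 μM, A549 at 5 μM); viability by MTT.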

A549 [15] = assay: Downregulation of CIP2A mRNA expression in human A549 cells at 1 to 10 uM after 24 hrs by RT-PCR analysis; type: functional, cell-based
Summary of the method: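 CIP2A transcript measured by real-time quantitative RT-PCR after 24 h treatment.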

A549 [16] = assay: Cytotoxicity against human A549 cells assessed as growth inhibition at 5 uM after 24 hrs by MTT assay in presence of PP2A inhibitor okadaic acid; type: functional, cell-based
Summary of the method: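 A549 cells pretreated 2 h with okadaic acid (25 nM), then 5 μM test agent for 24 h; viability by MTT.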

[17] = target: Protein CIP2A (Homo sapiens) (UniProt Q8TCG1); assay: Inhibition of CIP2A in human A549 cells assessed as potentiation of cisplatin-induced PARP cleavage at 3.5 uM after 24 hrs by Western blot analysis; type: cell-based; summary of the method: as §5
[18] = target: Protein CIP2A (Homo sapiens) (UniProt Q8TCG1); assay: Inhibition of CIP2A in human A549 cells assessed as potentiation of cisplatin-induced cell growth inhibition at 3.5 uM after 24 hrs by MTT assay; type: cell-based
Summary of the method: (§7)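 Cells treated 24 h with test agent, cisplatin or both (H1975: 1 μM with 10 μM cisplatin; A549: 3.5 μM with 20 μM cisplatin); viability by MTT.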

[19] = target: Protein CIP2A (Homo sapiens) (UniProt Q8TCG1); assay: Inhibition of CIP2A in human NCI-H1975 cells assessed as downregulation of c-Myc protein expression at 1 to 2.5 uM after 24 hrs by Western blot analysis; type: cell-based; summary of the method: as §3
[20] = target: Protein CIP2A (Homo sapiens) (UniProt Q8TCG1); assay: Induction of FLAG-tagged CIP2A (unknown origin) proteolysis transfected in human A549 cells after 4 to 12 hrs; type: cell-based
Summary of the method: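 A549 cells transfected 24 h with Flag-CIP2A, then treated over a time course; whole-cell lysates probed with anti-Flag.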

NCI-H1975 [21] = assay: Induction of apoptosis in human NCI-H1975 cells assessed as PARP cleavage at 1.5 uM after 24 hrs by Western blot analysis in presence of pan-caspase inhibitor z-VAD.fmk; type: functional, cell-based
Summary of the method: (§8)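 Cells pretreated 1 h with z-VAD-fmk (20 μM), then exposed for 24 h (H1975 at 1.5 μM, A549 at 5 μM); lysates immunoblotted for PARP and its cleavage fragment.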

[22] = Cytotoxicity against human GLC82 cells assessed as growth inhibition after 48 hrs by MTT assay; type: functional, cell-based; conditions: GLC82, 48 h; summary of the method: as §1
NCI-H1975 [23] = assay: Induction of apoptosis in human NCI-H1975 cells assessed as decrease in pro-caspase-8 protein expression at 1 to 2.5 uM after 24 hrs by Western blot analysis; type: functional, cell-based; summary of the method: as §2
A549 [24] = assay: Downregulation of CIP2A protein expression in human A549 cells at 5 uM by Western blot analysis; type: functional, cell-based; conditions: TDE = time-dependent effect
Summary of the method: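 A549 cells treated with 5 μM over a time course; lysates immunoblotted for CIP2A.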

[25] = target: Protein CIP2A (Homo sapiens) (UniProt Q8TCG1); assay: Inhibition of CIP2A in human NCI-H1975 cells assessed as potentiation of cisplatin-induced cell growth inhibition at 1 uM after 24 hrs by MTT assay; type: cell-based; summary of the method: as §7
[26] = target: Protein CIP2A (Homo sapiens) (UniProt Q8TCG1); assay: Inhibition of CIP2A in human NCI-H1975 cells assessed as downregulation of p-AKT protein expression at 1 to 2.5 uM after 24 hrs by Western blot analysis; type: cell-based; summary of the method: as §3
NCI-H1975 [27] = assay: Induction of apoptosis in human NCI-H1975 cells assessed as decrease in pro-caspase-9 protein expression at 1 to 2.5 uM after 24 hrs by Western blot analysis; type: functional, cell-based; summary of the method: as §2
A549 [28] = assay: Downregulation of CIP2A protein expression in human A549 cells at 3.5 to 10 uM after 24 hrs by Western blot analysis; type: functional, cell-based; summary of the method: as §3
[29] = Cytotoxicity against human 95-D cells assessed as growth inhibition after 48 hrs by MTT assay; type: functional, cell-based; summary of the method: as §1
NCI-H1975 [30] = assay: Cytotoxicity against human NCI-H1975 cells assessed as growth inhibition at 1.5 uM after 24 hrs by MTT assay in presence of pan-caspase inhibitor z-VAD.fmk; type: functional, cell-based; summary of the method: as §6
[31] = target: Protein CIP2A (Homo sapiens) (UniProt Q8TCG1); assay: Inhibition of CIP2A in human A549 cells assessed as downregulation of c-Myc protein expression at 1 to 10 uM after 24 hrs by Western blot analysis; type: cell-based; summary of the method: as §3
A549 [32] = assay: Induction of apoptosis in human A549 cells assessed as decrease in pro-caspase-9 protein expression at 1 to 10 uM after 24 hrs by Western blot analysis; type: functional, cell-based; summary of the method: as §2
NCI-H460 = assay: Cytotoxicity against human NCI-H460 cells assessed as growth inhibition after 48 hrs by MTT assay; type: functional, cell-based; conditions: NCI-H460, 48 h; summary of the method: as §1
[33] = target: Protein CIP2A (Homo sapiens) (UniProt Q8TCG1); assay: Induction of CIP2A proteolysis in human A549 cells at 5 uM after 4 hrs in presence of protein synthesis inhibitor cycloheximide; type: cell-based
Summary of the method: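 A549 cells given 100 μg/mL cycloheximide with or without 5 μM test agent over a time course; whole-cell lysates probed for CIP2A.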

[34] = target: Protein CIP2A (Homo sapiens) (UniProt Q8TCG1); assay: Inhibition of CIP2A in human A549 cells assessed as induction of PP2A activity at 5 uM after 4 to 8 hrs by Western blot analysis; type: cell-based
Summary of the method: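 A549 cells exposed to 5 μM over a time course, lysed, and PP2A activity measured in the lysates.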

A549 [35] = assay: Induction of apoptosis in human A549 cells at 2.5 to 10 uM after 24 hrs by annexin V/propidium iodide staining-based flow cytometric analysis; type: functional, cell-based; summary of the method: as §4
[36] = target: Protein CIP2A (Homo sapiens) (UniProt Q8TCG1); assay: Inhibition of CIP2A in human A549 cells assessed as downregulation of p-AKT protein expression at 1 to 10 uM after 24 hrs by Western blot analysis; type: cell-based; summary of the method: as §3
A549 [37] = assay: Induction of apoptosis in human A549 cells assessed as PARP cleavage at 5 uM after 24 hrs by Western blot analysis in presence of pan-caspase inhibitor z-VAD.fmk; type: functional, cell-based; summary of the method: as §8

C=C1C(=O)[C@]23[C@H](O)[C@H]1CC[C@H]2[C@@]12CO[C@@]3(O)C[C@@H]1C(C)(C)CC[C@@H]2OC(C)=O [RABDOCOETSIN B]
14200 nM: IC50 (A549 [2])
active: Activity (NCI-H1975 [1]) | Activity (A549 [3]) | Activity (A549 [4])
10300 nM: IC50 (NCI-H1975 [5])

CCOC1c2c(ccc3c2OCO3)-c2ccc3cc4c(cc3c2N1C)OCO4 (stereo not given)
2740 nM: IC50 (A549 [2])
active: Activity (A549 [7]) | Activity (NCI-H1975 [8]) | Activity (A549 [9]) | Activity (NCI-H1975 [11]) | Activity (NCI-H1975 [12]) | inhibition [13] | Activity (A549 [15]) | inhibition [17] | inhibition [18] | inhibition [19] | Activity [20] | Activity (NCI-H1975 [23]) | Activity (A549 [24]) tde | inhibition [25] | inhibition [26] | Activity (NCI-H1975 [27]) | Activity (A549 [28]) | inhibition [31] | Activity (A549 [32]) | Activity [33] | inhibition [34] | Activity (A549 [35]) | inhibition [36]
1300 nM: IC50 [22]
inactive: growth inhibition (GI) (A549 [14]) | growth inhibition (GI) (A549 [16]) | Activity (NCI-H1975 [21]) | growth inhibition (GI) (NCI-H1975 [30]) | Activity (A549 [37])
1290 nM: IC50 (NCI-H1975 [5])
1100 nM: IC50 [6]
1560 nM: IC50 (NCI-H460)
2000 nM: IC50 [29]
1000 nM: IC50 [10]
